What was measured:
Type in all cases: functional
[1] = tested on: Felis catus; assay: Average food consumed at the dose of 0.25 mg/kg (po) using 10 cats per dose level at 30 min (control day/ test day); 24/129
[2] = tested on: Felis catus; assay: Average food consumed at the dose of 0.50 mg/kg (po) using 10 cats per dose level at 180 min (control day/ test day); 36/188; conditions: dose 0.5 mg/kg
Summary of the method: (§1)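 Cats given test compound suspended in 1% methylcellulose, or 1% methylcellulose placebo, by gavage 30 min before a preweighed test meal. Food was offered in surplus for 3 h, and intake was found by reweighing at 30, 60 and 180 min. Ten cats per dose, each dosed no more than once weekly. Test-day intake was compared with the preceding control day by two-tailed paired t test (p < 0.05); values are mean ± SD.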

[3] = tested on: Felis catus; assay: Average food consumed at the dose of 0.25 mg/kg (po) using 10 cats per dose level at 180 min (control day/ test day); 25/236
[4] = tested on: Felis catus; assay: Average food consumed at the dose of 0.25 mg/kg (po) using 10 cats per dose level at 60 min (control day/ test day); 31/179; summary of the method: as §1
[5] = tested on: Felis catus; assay: Average food consumed at the dose of 0.50 mg/kg (po) using 10 cats per dose level at 30 min (control day/ test day); 35/108; conditions: dose 0.5 mg/kg; summary of the method: as §1
[6] = tested on: Felis catus; assay: Average food consumed at the dose of 0.031 mg/kg (po) using 10 cats per dose level at 30 min (control day/ test day); 20/55
[7] = tested on: Felis catus; assay: Average food consumed at the dose of 0.25 mg/kg (po) using 10 cats per dose level at 60 min (control day/ test day); 31/66; summary of the method: as §1
[8] = tested on: Felis catus; assay: Average food consumed at the dose of 0.063 mg/kg (po) using 10 cats per dose level at 180 min (control day/ test day); 17/166
[9] = tested on: Felis catus; assay: Average food consumed at the dose of 0.50 mg/kg (po) using 10 cats per dose level at 30 min (control day/ test day); 30/147; conditions: dose 0.5 mg/kg; summary of the method: as §1
[10] = tested on: Felis catus; assay: Average food consumed at the dose of 0.50 mg/kg (po) using 10 cats per dose level at 60 min (control day/ test day); 33/124; conditions: dose 0.5 mg/kg; summary of the method: as §1
[11] = tested on: Felis catus; assay: Average food consumed at the dose of 0.50 mg/kg (po) using 10 cats per dose level at 60 min (control day/ test day); 19/96; conditions: dose 0.5 mg/kg; summary of the method: as §1
[12] = tested on: Felis catus; assay: Average food consumed at the dose of 0.063 mg/kg (po) using 10 cats per dose level at 30 min (control day/ test day); 17/57
[13] = tested on: Felis catus; assay: Average food consumed at the dose of 0.031 mg/kg (po) using 10 cats per dose level at 60 min (control day/ test day); 17/79
[14] = tested on: Felis catus; assay: Average food consumed at the dose of 0.25 mg/kg (po) using 10 cats per dose level at 30 min (control day/ test day); 17/76
[15] = tested on: Felis catus; assay: Average food consumed at the dose of 0.031 mg/kg (po) using 10 cats per dose level at 180 min (control day/ test day); 27/159
[16] = tested on: Felis catus; assay: Average food consumed at the dose of 0.50 mg/kg (po) using 10 cats per dose level at 60 min (control day/ test day); 34/203; conditions: dose 0.5 mg/kg; summary of the method: as §1
[17] = tested on: Felis catus; assay: Average food consumed at the dose of 0.50 mg/kg (po) using 10 cats per dose level at 30 min (control day/ test day); 13/68; conditions: dose 0.5 mg/kg; summary of the method: as §1
[18] = tested on: Felis catus; assay: Average food consumed at the dose of 0.25 mg/kg (po) using 10 cats per dose level at 60 min (control day/ test day); 25/109; summary of the method: as §1
[19] = tested on: Felis catus; assay: Average food consumed at the dose of 0.25 mg/kg (po) using 10 cats per dose level at 180 min (control day/ test day); 30/169
[20] = tested on: Felis catus; assay: Average food consumed at the dose of 0.50 mg/kg (po) using 10 cats per dose level at 180 min (control day/ test day); 16/141; conditions: dose 0.5 mg/kg; summary of the method: as §1
[21] = tested on: Felis catus; assay: Average food consumed at the dose of 0.50 mg/kg (po) using 10 cats per dose level at 180 min (control day/ test day); 34/273; conditions: dose 0.5 mg/kg; summary of the method: as §1
[22] = tested on: Felis catus; assay: Average food consumed at the dose of 0.25 mg/kg (po) using 10 cats per dose level at 30 min (control day/ test day); 32/66; summary of the method: as §1
[23] = tested on: Felis catus; assay: Average food consumed at the dose of 0.063 mg/kg (po) using 10 cats per dose level at 60 min (control day/ test day); 18/98
[24] = tested on: Felis catus; assay: Average food consumed at the dose of 0.25 mg/kg (po) using 10 cats per dose level at 180 min (control day/ test day); 41/138

CN1CCC(=C2c3ccccc3C=Cc3ccc(C(=O)O)cc32)CC1
Average consumed [1]: 108 g | Average consumed [2]: 149 g | Average consumed [3]: 191 g | Average consumed [4]: 147 g | Average consumed [5]: 72 g | Average consumed [6]: 68 g | Average consumed [7]: 86 g | Average consumed [8]: 159 g | Average consumed [9]: 116 g | Average consumed [10]: 102 g | Average consumed [11]: 94 g | Average consumed [12]: 68 g | Average consumed [13]: 95 g | Average consumed [14]: 62 g | Average consumed [15]: 157 g | Average consumed [16]: 160 g | Average consumed [17]: 71 g | Average consumed [18]: 90 g | Average consumed [19]: 133 g | Average consumed [20]: 125 g | Average consumed [21]: 219 g | Average consumed [22]: 68 g | Average consumed [23]: 94 g | Average consumed [24]: 137 g

Source: ChEMBL document CHEMBL1122018, “Synthesis and orexigenic activity of some 1-methyl-4-piperidylidene-Substituted pyrrolo[2,1-g][3] benzazepine and dibenzocycloheptene derivatives” (1982)
